Holding throughout (format): functional
Assay [1] has as its system Rattus norvegicus. Put plainly: In vivo agonist angiotensin II like activity was measured in rat blood pressure increase by a 1 ug iv injection. The essentials: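 Rat blood pressure in vivo. Residual AII-like activity read as the pressor rise (mmHg) after a 1-μg intravenous bolus of compound. Mean of at least five tests with standard error.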
The species entered for another assay is Oryctolagus cuniculus. Put plainly: In vitro agonist angiotensin II like activity was measured in the rabbit aorta strip assay. The essentials:
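Isolated rabbit aortic strips in vitro. Agonist (AII-like) activity expressed as percent of the activity of AII.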

Assay [2] has as its system Rattus norvegicus. Put plainly: Antagonist activity ID50 was measured in vivo in the rat blood pressure assay. The essentials:
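Rat blood pressure in vivo, 250-g rats, compound given by infusion. AII dose-response curves measured before and during the infusion. ID50 expressed as ng/rat per min. Mean of at least five tests with standard error.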

For assay [3], the system named is Rattus norvegicus. Put plainly: In vivo angiotensin II like activity was measured in rat blood pressure assay expressed as percent activity relative to A II.

Non-standard residues stand in square brackets, D forms with d. Residues, ends and D or L forms follow the SMILES beside them. 3Thi = N[C@@H](Cc1ccsc1)C(=O)O; Sar = CNCC(=O)O

Compound `CC[C@H](C)[C@H](NC(=O)[C@@H]1CCCN1C(=O)[C@H](Cc1ccccc1)NC(=O)[C@@H](NC(=O)[C@H](Cc1ccc(O)cc1)NC(=O)[C@@H](NC(=O)[C@H](CCCN=C(N)N)NC(=O)CNC)C(C)C)[C@@H](C)CC)C(=O)O` (H-[Sar]RVYIFPI-OH) showed a BP increase with Rattus norvegicus [1] of 10 mmHg. In the assay filed under Oryctolagus cuniculus, this compound gave an Activity of 0%. For the same compound, the ID50 in the assay with Rattus norvegicus [2] was found to be 100 ng min-1 rat-1.

Compound `CC[C@H](C)[C@H](NC(=O)[C@@H]1CCCN1C(=O)[C@H](Cc1c[nH]c2ccccc12)NC(=O)[C@@H](NC(=O)[C@H](Cc1ccc(O)cc1)NC(=O)[C@@H](NC(=O)[C@H](CCCN=C(N)N)NC(=O)CNC)C(C)C)[C@@H](C)CC)C(=O)O` (H-[Sar]RVYIWPI-OH) had a BP increase with Rattus norvegicus [1] of 7.5 mmHg. This compound also displayed an Activity in the assay filed under Oryctolagus cuniculus of 0%. This compound also came in with an ID50 with Rattus norvegicus [2] of 100 ng min-1 rat-1.

In the assay with Rattus norvegicus [1], `CC[C@H](C)[C@H](NC(=O)[C@@H]1CCCN1C(=O)[C@H](Cc1c[nH]cn1)NC(=O)[C@@H](NC(=O)[C@H](Cc1ccc(O)cc1)NC(=O)[C@@H](NC(=O)[C@@H](CCCCN)NC(=O)CNC)C(C)C)[C@@H](C)CC)C(=O)O` showed a BP increase of 12.5 mmHg. The compound further gave an Activity in the assay listed under Oryctolagus cuniculus of 0%. Further, in the assay with Rattus norvegicus [2], the ID50 is given as 50 ng min-1 rat-1.

Compound `CC[C@H](C)[C@H](NC(=O)[C@@H]1CCCN1C(=O)[C@H](Cc1c[nH]cn1)NC(=O)[C@@H](NC(=O)[C@H](Cc1ccc(O)cc1)NC(=O)[C@@H](NC(=O)[C@@H](CCCN=C(N)N)NC(=O)CNC)C(C)C)[C@@H](C)CC)C(=O)O` gave a BP increase with Rattus norvegicus [1] of 10 mmHg. The Activity in the assay filed under Oryctolagus cuniculus is 0%. Further, in the assay with Rattus norvegicus [2], the ID50 is reported as 100 ng min-1 rat-1.

As for `CC[C@H](C)[C@H](NC(=O)[C@@H]1CCCN1C(=O)[C@H](Cc1cncn1C)NC(=O)[C@@H](NC(=O)[C@H](Cc1ccc(O)cc1)NC(=O)[C@@H](NC(=O)[C@H](CCCN=C(N)N)NC(=O)CNC)C(C)C)[C@@H](C)CC)C(=O)O`, the BP increase in the assay with Rattus norvegicus [1] was determined as 2.5 mmHg. Moreover, in the assay listed under Oryctolagus cuniculus, the Activity stood at 0%. Also, in the assay on Rattus norvegicus [2], the ID50 is listed as 100 ng min-1 rat-1.

The compound `CC[C@H](C)[C@H](NC(=O)[C@@H]1CCCN1C(=O)[C@H](Cc1c[nH]cn1)NC(=O)[C@@H](NC(=O)[C@H](Cc1ccc(O)cc1)NC(=O)[C@@H](NC(=O)[C@@H](C)NC)C(C)C)[C@@H](C)CC)C(=O)O` displayed a BP increase with Rattus norvegicus [1] of 10 mmHg. In the assay filed under Oryctolagus cuniculus, the Activity was determined as 0%. For the same compound, the ID50 with Rattus norvegicus [2] amounted to 25 ng min-1 rat-1.

As for `CC[C@H](C)[C@H](NC(=O)[C@@H]1CCCN1C(=O)[C@H](Cc1ccsc1)NC(=O)[C@@H](NC(=O)[C@H](Cc1ccc(O)cc1)NC(=O)[C@@H](NC(=O)[C@H](CCCN=C(N)N)NC(=O)CNC)C(C)C)[C@@H](C)CC)C(=O)O` (H-[Sar]RVYI[3Thi]PI-OH), the BP increase in the assay on Rattus norvegicus [1] came out at 12.5 mmHg. The same compound yielded an Activity in the assay filed under Oryctolagus cuniculus of 0%. This compound registered an ID50 in the assay on Rattus norvegicus [2] of 100 ng min-1 rat-1.

As to `CC[C@@H](N)C(=O)N[C@H](C(=O)N[C@@H](Cc1ccc(O)cc1)C(=O)N[C@H](C(=O)N[C@@H](Cc1c[nH]cn1)C(=O)N1CCC[C@H]1C(=O)N[C@@H](Cc1ccccc1)C(=O)O)[C@@H](C)CC)C(C)C`, in the assay on Rattus norvegicus [3], the Activity stood at 22%.

Regarding `CC[C@H](C)[C@H](NC(=O)[C@@H]1CCCN1C(=O)[C@H](Cc1c[nH]cn1)NC(=O)[C@@H](NC(=O)[C@H](Cc1ccc(O)cc1)NC(=O)[C@@H](NC(=O)[C@H](CCCN=C(N)N)NC(=O)CNC)C(C)C)[C@@H](C)CC)C(=O)O`, the BP increase with Rattus norvegicus [1] is 10.2 mmHg. In addition, the Activity in the assay listed under Oryctolagus cuniculus stood at 0%. In the assay with Rattus norvegicus [2], this compound registered an ID50 of 10 ng min-1 rat-1.

In the assay on Rattus norvegicus [1], `CC[C@H](C)[C@H](NC(=O)[C@@H]1CCCN1C(=O)[C@H](Cc1c[nH]cn1)NC(=O)[C@@H](NC(=O)[C@H](Cc1ccc(O)cc1)NC(=O)[C@@H](NC(=O)[C@H](N)CCCN=C(N)N)C(C)C)[C@@H](C)CC)C(=O)O` gave a BP increase of 5 mmHg. The compound also came in with an Activity in the assay listed under Oryctolagus cuniculus of 0%. The same compound had an ID50 in the assay with Rattus norvegicus [2] of 100 ng min-1 rat-1.

As for `CC[C@H](C)[C@H](NC(=O)[C@H](Cc1ccc(O)cc1)NC(=O)[C@@H](NC(=O)[C@H](C)NC(=O)[C@@H](N)CC(=O)O)C(C)C)C(=O)N[C@@H](Cc1c[nH]cn1)C(=O)N1CCC[C@H]1C(=O)N[C@@H](Cc1ccccc1)C(=O)O` (H-DAVYIHPF-OH), the Activity with Rattus norvegicus [3] came out at 7.7%.

`CC[C@H](C)[C@H](NC(=O)[C@@H]1CCCN1C(=O)[C@H](Cc1c[nH]cn1)NC(=O)[C@@H](NC(=O)[C@H](Cc1ccc(O)cc1)NC(=O)[C@@H](NC(=O)CN(C)C(=O)CNC)C(C)C)[C@@H](C)CC)C(=O)O` (H-[Sar][Sar]VYIHPI-OH) yielded a BP increase with Rattus norvegicus [1] of 8.5 mmHg. Besides, in the assay filed under Oryctolagus cuniculus, the Activity stood at 0%. Further, in the assay on Rattus norvegicus [2], the ID50 is 150 ng min-1 rat-1.

Regarding `CC[C@H](C)[C@H](NC(=O)[C@H](Cc1ccc(O)cc1)NC(=O)[C@@H](NC(=O)[C@@H](N)CCCCN=C(N)N)C(C)C)C(=O)N[C@@H](Cc1c[nH]cn1)C(=O)N1CCC[C@H]1C(=O)N[C@@H](Cc1ccccc1)C(=O)O`, the Activity in the assay on Rattus norvegicus [3] turned out to be 2.07%.

In turn, `CC[C@H](C)[C@H](NC(=O)[C@@H]1CCCN1C(=O)[C@H](Cc1c[nH]cn1)NC(=O)[C@@H](NC(=O)[C@H](Cc1ccc(O)cc1)NC(=O)[C@@H](NC(=O)[C@@H](C)N)C(C)C)[C@@H](C)CC)C(=O)O` displayed a BP increase in the assay with Rattus norvegicus [1] of 5 mmHg. This compound returned an Activity in the assay listed under Oryctolagus cuniculus of 0%. Also, in the assay with Rattus norvegicus [2], the ID50 is listed as 100 ng min-1 rat-1.

For the compound `CC[C@H](C)[C@H](NC(=O)[C@@H]1CCCN1C(=O)[C@H](Cc1c[nH]cn1)NC(=O)[C@@H](NC(=O)[C@H](Cc1ccc(O)cc1)NC(=O)[C@@H](NC(=O)[C@H](CCCCN=C(N)N)NC(=O)CNC)C(C)C)[C@@H](C)CC)C(=O)O`, in the assay on Rattus norvegicus [1], the BP increase stood at 7.5 mmHg. The Activity in the assay filed under Oryctolagus cuniculus is reported as 0%. In the assay on Rattus norvegicus [2], this compound returned an ID50 of 50 ng min-1 rat-1.

Source of the values: ChEMBL document CHEMBL1124220 (J Med Chem, 1988).
